Converted amounts (≈) assume the structure as drawn.
Key:
Bacteroides uniformis [1] = experiment: Antibacterial activity against beta-lactamase producing Bacteroides uniformis assessed as susceptible isolates by CLSI agar dilution method in presence of clavulanate; format: functional
Summary of the method: (§1)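 Agar dilution per CLSI guidelines on nonduplicate anaerobic bloodstream isolates collected at NTUH, January to December 2006. Isolates were spotted by Steers replicator onto supplemented Brucella blood agar and incubated anaerobically for 48 h at 35°C. MIC was the lowest drug concentration that inhibited growth. B. fragilis ATCC 25285, B. thetaiotaomicron ATCC 29741 and E. lentum ATCC 43055 were run as QC in each run.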

Bacteroides uniformis [2] = experiment: Antibacterial activity against beta-lactamase producing Bacteroides uniformis assessed as resistant isolates by CLSI agar dilution method in presence of clavulanate; format: functional
Summary of the method: (§2)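 207 nonduplicate anaerobic blood isolates from patients with bloodstream infections at NTUH, collected January–December 2006. MICs were determined by agar dilution following CLSI guidelines. Inocula were applied with a Steers replicator onto supplemented Brucella blood agar and incubated 48 h at 35°C in an anaerobic chamber. MIC was the lowest concentration inhibiting growth. B. fragilis ATCC 25285, B. thetaiotaomicron ATCC 29741 and E. lentum ATCC 43055 served as controls in each run.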

Bacteroides caccae [3] = experiment: Antibacterial activity against beta-lactamase producing Bacteroides caccae by CLSI agar dilution method in presence of clavulanate; format: functional; summary of the method: as §1
Bacteroides caccae [4] = experiment: Antibacterial activity against beta-lactamase producing Bacteroides caccae assessed as resistant isolates by CLSI agar dilution method in presence of clavulanate; format: functional; summary of the method: as §2
[5] = system: Fusobacterium necrophorum; experiment: Antibacterial activity against Fusobacterium necrophorum assessed as resistant isolates by CLSI agar dilution method in presence of clavulanate; format: functional; summary of the method: as §2
[6] = system: Prevotella melaninogenica; experiment: Antibacterial activity against Prevotella melaninogenica by CLSI agar dilution method in presence of clavulanate; format: functional; summary of the method: as §1
Clostridium septicum [7] = experiment: Antibacterial activity against beta-lactamase producing Clostridium septicum by CLSI agar dilution method in presence of clavulanate; format: functional
Summary of the method: (§3)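 CLSI agar dilution MICs for anaerobic blood isolates (nonduplicate) collected from bloodstream-infection patients at a Taiwanese tertiary hospital, January–December 2006. Isolates were spotted by Steers replicator onto supplemented Brucella blood agar and incubated anaerobically for 48 h at 35°C. MIC was the lowest drug concentration inhibiting growth. Each run included B. fragilis ATCC 25285, B. thetaiotaomicron ATCC 29741 and E. lentum ATCC 43055 as quality-control strains.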

[8] = system: Clostridium paraputrificum; experiment: Antibacterial activity against beta-lactamase producing Clostridium paraputrificum assessed as susceptible isolates by CLSI agar dilution method in presence of clavulanate; format: functional; summary of the method: as §3
Clostridium tertium [9] = experiment: Antibacterial activity against beta-lactamase producing Clostridium tertium assessed as susceptible isolates by CLSI agar dilution method in presence of clavulanate; format: functional; summary of the method: as §3
Finegoldia magna [10] = experiment: Antibacterial activity against beta-lactamase producing Finegoldia magna assessed as resistant isolates by CLSI agar dilution method in presence of clavulanate; format: functional; summary of the method: as §2
[11] = system: Bacteroides thetaiotaomicron; experiment: Antibacterial activity against beta-lactamase producing Bacteroides thetaiotaomicron by CLSI agar dilution method in presence of Tazobactam; format: functional; summary of the method: as §1
[12] = system: Bacteroides thetaiotaomicron; experiment: Antibacterial activity against beta-lactamase producing Bacteroides thetaiotaomicron assessed as susceptible isolates by CLSI agar dilution method; format: functional
Phocaeicola vulgatus = experiment: Antibacterial activity against beta-lactamase producing Bacteroides vulgatus assessed as susceptible isolates by CLSI agar dilution method in presence of Tazobactam; format: functional; summary of the method: as §3
Bacteroides uniformis [13] = experiment: Antibacterial activity against beta-lactamase producing Bacteroides uniformis by CLSI agar dilution method in presence of Tazobactam; format: functional; summary of the method: as §1
Bacteroides caccae [14] = experiment: Antibacterial activity against beta-lactamase producing Bacteroides caccae by CLSI agar dilution method; format: functional
Bacteroides caccae [15] = experiment: Antibacterial activity against beta-lactamase producing Bacteroides caccae by CLSI agar dilution method in presence of Tazobactam; format: functional; summary of the method: as §1
Fusobacterium varium [16] = experiment: Antibacterial activity against Fusobacterium varium by CLSI agar dilution method; format: functional
Fusobacterium nucleatum [17] = experiment: Antibacterial activity against Fusobacterium nucleatum by CLSI agar dilution method; format: functional
Fusobacterium mortiferum = experiment: Antibacterial activity against Fusobacterium mortiferum by CLSI agar dilution method in presence of Tazobactam; format: functional; summary of the method: as §1
Fusobacterium varium [18] = experiment: Antibacterial activity against Fusobacterium varium assessed as susceptible isolates by CLSI agar dilution method in presence of Tazobactam; format: functional; summary of the method: as §1
Fusobacterium nucleatum [19] = experiment: Antibacterial activity against Fusobacterium nucleatum assessed as resistant isolates by CLSI agar dilution method in presence of Tazobactam; format: functional; summary of the method: as §2
Prevotella bivia [20] = experiment: Antibacterial activity against Prevotella bivia by CLSI agar dilution method; format: functional
Prevotella buccae [21] = experiment: Antibacterial activity against Prevotella buccae by CLSI agar dilution method in presence of Tazobactam; format: functional; details: Segatella buccae; summary of the method: as §1
Prevotella buccae [22] = experiment: Antibacterial activity against Prevotella buccae assessed as susceptible isolates by CLSI agar dilution method; format: functional, Segatella buccae
Prevotella bivia [23] = experiment: Antibacterial activity against Prevotella bivia assessed as susceptible isolates by CLSI agar dilution method; format: functional
Prevotella bivia [24] = experiment: Antibacterial activity against Prevotella bivia assessed as susceptible isolates by CLSI agar dilution method in presence of Tazobactam; format: functional; summary of the method: as §1
Prevotella bivia [25] = experiment: Antibacterial activity against Prevotella bivia assessed as resistant isolates by CLSI agar dilution method in presence of Tazobactam; format: functional; summary of the method: as §2
Clostridium tertium [26] = experiment: Antibacterial activity against beta-lactamase producing Clostridium tertium by CLSI agar dilution method in presence of Tazobactam; format: functional; summary of the method: as §3
Clostridium septicum [27] = experiment: Antibacterial activity against beta-lactamase producing Clostridium septicum assessed as susceptible isolates by CLSI agar dilution method; format: functional
Clostridium tertium [28] = experiment: Antibacterial activity against beta-lactamase producing Clostridium tertium assessed as susceptible isolates by CLSI agar dilution method; format: functional
Clostridium septicum [29] = experiment: Antibacterial activity against beta-lactamase producing Clostridium septicum assessed as susceptible isolates by CLSI agar dilution method in presence of Tazobactam; format: functional; summary of the method: as §3
[30] = system: Peptostreptococcus anaerobius; experiment: Antibacterial activity against beta-lactamase producing Peptostreptococcus anaerobius assessed as resistant isolates by CLSI agar dilution method; format: functional
[31] = system: Peptostreptococcus anaerobius; experiment: Antibacterial activity against beta-lactamase producing Peptostreptococcus anaerobius assessed as susceptible isolates by CLSI agar dilution method in presence of Tazobactam; format: functional; summary of the method: as §3
Parvimonas micra [32] = experiment: Antibacterial activity against beta-lactamase producing Micromonas micros by CLSI agar dilution method in presence of Tazobactam; format: functional; summary of the method: as §3
Parvimonas micra [33] = experiment: Antibacterial activity against beta-lactamase producing Micromonas micros assessed as resistant isolates by CLSI agar dilution method in presence of Tazobactam; format: functional; summary of the method: as §2
[34] = system: Peptoniphilus asaccharolyticus; experiment: Antibacterial activity against beta-lactamase producing Peptoniphilus asaccharolyticus by CLSI agar dilution method in presence of Tazobactam; format: functional; summary of the method: as §3
Finegoldia magna [35] = experiment: Antibacterial activity against beta-lactamase producing Finegoldia magna assessed as susceptible isolates by CLSI agar dilution method; format: functional

Question: `CC1(C)S[C@@H]2[C@H](NC(=O)[C@H](N)c3ccc(O)cc3)C(=O)N2[C@H]1C(=O)O` [AMOXICILLIN] was tested. Which Activity (Bacteroides uniformis [1]) did it give?
Answer: The Activity was 53%.

Question: And the Activity (Bacteroides uniformis [2])?
Answer: The Activity was 30%.

Question: What about the MIC50 (Bacteroides caccae [3]) of the same compound?
Answer: Its MIC50 is 8 µg/mL.

Question: What about the MIC90 (Bacteroides caccae [3]) of the same compound?
Answer: Its MIC90 is 32 µg/mL.

Question: What about the Activity (Bacteroides caccae [4]) of the same compound?
Answer: The Activity was 30%.

Question: What about the Activity [5] of the same compound?
Answer: Its Activity is 7%.

Question: And the MIC50 [6]?
Answer: Its MIC50 is 4 µg/mL.

Question: And the MIC90 [6]?
Answer: Its MIC90 is 16 µg/mL.

Question: What about the MIC50 (Clostridium septicum [7]) of the same compound?
Answer: The MIC50 was 0.5 µg/mL.

Question: And the MIC90 (Clostridium septicum [7])?
Answer: The MIC90 was 2 µg/mL.

Question: What about the Activity [8] of the same compound?
Answer: Its Activity is 96%.

Question: And the Activity (Clostridium tertium [9])?
Answer: Its Activity is 96%.

Question: What about the Activity (Finegoldia magna [10]) of the same compound?
Answer: Its Activity is 3%.

Question: How did the MIC50 [11] turn out when `CCN1CCN(C(=O)N[C@@H](C(=O)N[C@@H]2C(=O)N3[C@@H]2SC(C)(C)[C@@H]3C(=O)O)c2ccccc2)C(=O)C1=O` [PIPERACILLIN] was run?
Answer: Its MIC50 is 8 µg/mL.

Question: And the MIC90 [11]?
Answer: The MIC90 was 32 µg/mL.

Question: What about the Activity [12] of the same compound?
Answer: Its Activity is 63%.

Question: And the Activity (Phocaeicola vulgatus)?
Answer: The Activity was 96%.

Question: And the MIC50 (Bacteroides uniformis [13])?
Answer: Its MIC50 is 8 µg/mL.

Question: And the MIC90 (Bacteroides uniformis [13])?
Answer: Its MIC90 is 16 µg/mL.

Question: What about the MIC50 (Bacteroides caccae [14]) of the same compound?
Answer: The MIC50 was > 128 µg/mL.

Question: And the MIC90 (Bacteroides caccae [14])?
Answer: The MIC90 was > 128 µg/mL.

Question: What about the MIC50 (Bacteroides caccae [15]) of the same compound?
Answer: Its MIC50 is 8 µg/mL.

Question: And the MIC90 (Bacteroides caccae [15])?
Answer: The MIC90 was 16 µg/mL.

Question: And the MIC50 (Fusobacterium varium [16])?
Answer: Its MIC50 is 2 µg/mL (≈ 3.86 µM).

Question: What about the MIC90 (Fusobacterium varium [16]) of the same compound?
Answer: The MIC90 was 8 µg/mL (≈ 15.5 µM).

Question: What about the MIC50 (Fusobacterium nucleatum [17]) of the same compound?
Answer: Its MIC50 is 2 µg/mL (≈ 3.86 µM).

Question: What about the MIC90 (Fusobacterium nucleatum [17]) of the same compound?
Answer: Its MIC90 is 8 µg/mL (≈ 15.5 µM).

Question: What about the MIC50 (Fusobacterium mortiferum) of the same compound?
Answer: Its MIC50 is 0.5 µg/mL.

Question: What about the MIC90 (Fusobacterium mortiferum) of the same compound?
Answer: Its MIC90 is 2 µg/mL.

Question: What about the Activity (Fusobacterium varium [18]) of the same compound?
Answer: Its Activity is 100%.

Question: And the Activity (Fusobacterium nucleatum [19])?
Answer: The Activity was 0%.

Question: What about the MIC50 (Prevotella bivia [20]) of the same compound?
Answer: Its MIC50 is 16 µg/mL (≈ 30.9 µM).

Question: What about the MIC90 (Prevotella bivia [20]) of the same compound?
Answer: The MIC90 was 128 µg/mL (≈ 247 µM).

Question: And the MIC (Prevotella buccae [21])?
Answer: The MIC was 0.03 µg/mL.

Question: And the MIC50 (Prevotella buccae [21])?
Answer: Its MIC50 is 0.03 µg/mL.

Question: What about the MIC90 (Prevotella buccae [21]) of the same compound?
Answer: Its MIC90 is 1 µg/mL.

Question: And the Activity (Prevotella buccae [22])?
Answer: Its Activity is 71%.

Question: What about the Activity (Prevotella bivia [23]) of the same compound?
Answer: Its Activity is 71%.

Question: And the Activity (Prevotella bivia [24])?
Answer: The Activity was 100%.

Question: What about the Activity (Prevotella bivia [25]) of the same compound?
Answer: The Activity was 0%.

Question: And the MIC50 (Clostridium tertium [26])?
Answer: The MIC50 was 0.5 µg/mL.

Question: What about the MIC90 (Clostridium tertium [26]) of the same compound?
Answer: The MIC90 was 2 µg/mL.

Question: What about the Activity (Clostridium septicum [27]) of the same compound?
Answer: Its Activity is 100%.

Question: What about the Activity (Clostridium tertium [28]) of the same compound?
Answer: Its Activity is 100%.

Question: What about the Activity (Clostridium septicum [29]) of the same compound?
Answer: The Activity was 100%.

Question: And the Activity [30]?
Answer: The Activity was 3%.

Question: And the Activity [31]?
Answer: The Activity was 97%.

Question: And the MIC (Parvimonas micra [32])?
Answer: The MIC was 0.03 µg/mL.

Question: What about the MIC50 (Parvimonas micra [32]) of the same compound?
Answer: The MIC50 was 0.03 µg/mL.

Question: What about the MIC90 (Parvimonas micra [32]) of the same compound?
Answer: Its MIC90 is 2 µg/mL.

Question: And the Activity (Parvimonas micra [33])?
Answer: Its Activity is 0%.

Question: What about the MIC [34] of the same compound?
Answer: The MIC was 0.03 µg/mL.

Question: What about the MIC50 [34] of the same compound?
Answer: The MIC50 was 0.03 µg/mL.

Question: What about the MIC90 [34] of the same compound?
Answer: Its MIC90 is 2 µg/mL.

Question: What about the Activity (Finegoldia magna [35]) of the same compound?
Answer: The Activity was 97%.
